This note sets out measurements from ChEMBL document CHEMBL1165928, “Synthesis and structure-activity relationships of 2-acylamino-4,6-diphenylpyridine derivatives as novel antagonists of GPR54” (Bioorg Med Chem, 2010).

Structures are written as SMILES. Bounds are passed on as bounds.

The target of experiment [1] is T1, KiSS-1 receptor (Homo sapiens, UniProt Q969F8). Kind of experiment: Displacement of [125I]metastin(40-54) from human GPR54 receptor expressed in CHO cells after 60 mins by scintillation counting. The experiment is classed as cell-based. In short, it runs like this: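 Membranes came from CHO h175-KB34 cells stably expressing human GPR54, harvested at ≤50% confluency, homogenized with protease inhibitors, pelleted and stored at −80 °C. Binding used 135 pM 125I-metastin(40-54) in pH 7.4 Tris/Mg acetate/EGTA buffer with 1 mg/ml BSA, 60 min at 25 °C. Samples were filtered on 0.3% PEI-treated GF/C plates, washed three times, and filter radioactivity was counted.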
T1 sequence (Q969F8 whole entry): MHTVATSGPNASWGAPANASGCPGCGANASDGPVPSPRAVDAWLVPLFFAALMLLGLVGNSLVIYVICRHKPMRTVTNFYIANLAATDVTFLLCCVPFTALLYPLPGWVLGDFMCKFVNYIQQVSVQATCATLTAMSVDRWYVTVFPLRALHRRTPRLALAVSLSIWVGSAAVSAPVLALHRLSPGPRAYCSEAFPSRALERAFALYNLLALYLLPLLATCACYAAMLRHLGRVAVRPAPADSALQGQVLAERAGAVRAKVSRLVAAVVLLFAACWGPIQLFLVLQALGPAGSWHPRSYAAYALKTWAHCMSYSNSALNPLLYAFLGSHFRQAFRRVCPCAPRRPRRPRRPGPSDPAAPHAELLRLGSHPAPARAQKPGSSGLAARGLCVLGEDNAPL
On the technique in general: In a radioligand displacement assay an active substance lowers the binding of a labelled ligand.

In experiment [2] the target is T1, KiSS-1 receptor. As to the kind of experiment: Antagonist activity at human GPR54 receptor expressed in CHO cells assessed as inhibition of metastin(40-54)-induced intracellular calcium mobilization by FLIPR assay. The experiment is classed as functional, cell-based. The method, boiled down:
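Human GPR54 cell lines h175-KB33 and h175-16 were plated at 30,000 cells/well and cultured overnight. They were loaded 60 min at 37 °C with Fluo-3AM, 1.25 mM probenecid and 0.04% Pluronic F-127 in pH 7.4 Hepes salt buffer with 0.1% BSA, then washed. Ca2+ was read by FLIPR. Agonist was metastin(40-54) at 30 nM (h175-KB33) or 100 pM (h175-16).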
For orientation: Calcium assays in cells follow changes in intracellular calcium, usually with a dye or a luminescent sensor.

The target in experiment [3] is T1, KiSS-1 receptor. As to conditions: CHO, 10 uM.

What is called IC50 is the concentration that inhibits the measured activity by half. In the case of `N#Cc1c(-c2cccc(NC(=O)CCN)c2)cc(-c2ccc(Br)cc2O)nc1NC(=O)c1cccs1`, the IC50 in experiment [1] came to 19 nM; in experiment [2], 6300 nM.

With `Cc1ccc(-c2cc(-c3cccc(NC(=O)CCN)c3)c(C#N)c(NC(=O)c3cccs3)n2)c(O)c1`, the results for the IC50 in experiment [1] and in experiment [2] were 12 nM and 910 nM, respectively.

Consider `N#Cc1c(-c2cccc(C(=O)NCCN)c2)cc(-c2ccccc2O)nc1NC(=O)c1cccs1`, for which the IC50 in experiment [1] turned out to be 45 nM; in experiment [2], 5100 nM.

Take `CC(C)(CN)CNC(=O)c1cccc(-c2cc(-c3ccc(F)cc3O)nc(NC(=O)c3ccco3)c2C#N)c1`: the IC50 came to 11 nM in experiment [1] and 2500 nM in experiment [2].

Take `CC(C)(CN)NC(=O)c1cccc(-c2cc(-c3ccccc3O)nc(NC(=O)c3ccco3)c2C#N)c1`: the IC50 in experiment [1] came out at 15 nM.

Compound `N#Cc1c(-c2ccccc2C(=O)NCCN)cc(-c2ccccc2O)nc1NC(=O)c1cccs1` returned an IC50 in experiment [1] of 33000 nM.

Take `N#Cc1c(-c2cccc(NC(=O)CCN)c2)cc(-c2ccc(Cl)cc2O)nc1NC(=O)c1cccs1`: the IC50 in experiment [1] came out at 9.8 nM; in experiment [2], 4100 nM.

Turning to `N#Cc1c(-c2cccc(NC(=O)CCCN)c2)cc(-c2ccccc2O)nc1NC(=O)c1cccs1`, the IC50 was determined as 34 nM in experiment [1] and 1400 nM in experiment [2].

Regarding `COc1ccc(C(=O)Nc2nc(-c3ccccc3O)cc(-c3cccc(C(=O)NCCN)c3)c2C#N)cc1`, the IC50 in experiment [1] was 31 nM.

`N#Cc1c(-c2cccc(NC(=O)CCN)c2)cc(-c2ccccc2O)nc1NC(=O)c1cccs1`: the figures for the half-inhibitory concentration (IC50) in experiment [1] and in experiment [2] were 21 nM and 1100 nM, respectively.

For `COc1ccccc1-c1cc(-c2cccc(N)c2)c(C#N)c(NC(=O)c2cccs2)n1`, in experiment [1], the IC50 is above 30000 nM.

Consider `COc1ccc(-c2cc(-c3cccc(NC(=O)CCN)c3)c(C#N)c(NC(=O)c3ccccc3)n2)c(O)c1`, for which the IC50 in experiment [1] was determined as 120 nM.

`N#Cc1c(-c2cccc(NC(=O)CCN)c2)cc(-c2ccccc2N)nc1NC(=O)c1ccccc1` registered an IC50 in experiment [1] of 890 nM.

Compound `COc1ccccc1C(=O)Nc1nc(-c2ccccc2O)cc(-c2cccc(C(=O)NCCN)c2)c1C#N` gave an IC50 in experiment [1] of 45 nM.

In the case of `N#Cc1c(-c2cccc(NC(=O)CCN)c2)cc(-c2cc(Cl)ccc2O)nc1NC(=O)c1cccs1`, the IC50 in experiment [1] is 490 nM.

On to `COc1ccccc1C(=O)Nc1nc(-c2ccccc2O)cc(-c2cccc(C(=O)NC(C)(C)CN)c2)c1C#N`, for which, in experiment [1], the IC50 was 32 nM.

Turning to `N#Cc1c(-c2ccc(C(=O)NCCN)cc2)cc(-c2ccccc2O)nc1NC(=O)c1cccs1`, the IC50 in experiment [1] came to 120 nM.

Regarding `Cc1c(-c2ccccc2O)nc(NC(=O)c2ccco2)c(C#N)c1-c1cccc(NC(=O)CCN)c1`, in experiment [1], the IC50 was determined as 1200 nM.

The compound `N#Cc1c(-c2cccc(CN)c2)cc(-c2ccccc2O)nc1NC(=O)c1cccs1` returned an IC50 in experiment [1] of 570 nM.

In experiment [1], `N#Cc1c(-c2cccc(C(=O)NCCN)c2)cc(-c2ccccc2O)nc1NC(=O)c1ccco1` showed an IC50 of 14 nM.

With `N#Cc1c(-c2cccc(C(=O)O)c2)cc(-c2ccccc2O)nc1NC(=O)c1cccs1`, in experiment [1], the IC50 turned out to be 9900 nM.

For `N#Cc1c(-c2cccc(C(=O)NCCN)c2)cc(-c2ccc(F)cc2O)nc1NC(=O)c1ccco1`, the IC50 in experiment [1] was 8 nM; in experiment [2], 660 nM.

Consider `N#Cc1c(-c2cccc(NC(=O)CCN)c2)cc(-c2ccc(F)cc2O)nc1NC(=O)c1cccs1`, for which the IC50 in experiment [1] is 7.4 nM; in experiment [2], 3600 nM.

For `COc1ccc(C(=O)Nc2nc(-c3ccccc3O)cc(-c3cccc(C(=O)NC(C)(C)CN)c3)c2C#N)cc1`, in experiment [1], the IC50 came out at 32 nM.

For `COc1ccc(O)c(-c2cc(-c3cccc(NC(=O)CCN)c3)c(C#N)c(NC(=O)c3cccs3)n2)c1`, the IC50 in experiment [1] is 480 nM.

With `N#Cc1c(-c2cccc(NC(=O)CCN)c2)cc(-c2ccc(F)cc2O)nc1NC(=O)c1ccco1`, the IC50 in experiment [1] amounted to 3.7 nM; in experiment [2], 460 nM.

A word on the inhibition: it is the share of the control response that was lost under treatment. Low values mean a weak effect, high ones a strong effect. `N#Cc1c(-c2cccc(CO)c2)cc(-c2ccccc2O)nc1NC(=O)c1cccs1` had an IC50 in experiment [1] of 1500 nM. Also, the inhibition in experiment [3] was 58%.

Regarding `N#Cc1c(-c2cccc(NC(=O)CCN)c2)cc(-c2ccccc2O)nc1NC(=O)c1ccccc1`, the IC50 in experiment [1] was 51 nM; in experiment [2] it was 24000 nM.

Take `N#Cc1c(-c2cccc(NC(=O)CN)c2)cc(-c2ccccc2O)nc1NC(=O)c1cccs1`: the IC50 in experiment [1] stood at 51 nM; in experiment [2] it was 2800 nM.

The compound `N#Cc1c(-c2cccc(N)c2)cc(-c2ccccc2O)nc1NC(=O)c1cccs1` came in with an IC50 in experiment [1] of 2100 nM.
